Activity calls are given as the source filed them. The rule behind the calls is not given here.
Tests used:
MCF7 = assay: Cytotoxicity against human MCF7 cells incubated for 72 hrs by MTT assay; format: functional, cell-based; conditions: MCF7, 72 h
[1] = Biosurfactant activity assessed as reduction in surface tension of aqueous solution at 10 to 1200 ug/ml by ring method; format: functional
How it was run: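 Surface tension of aqueous solutions (10−1200 μg/mL) measured by the ring method on a Du Noüy tensiometer with a platinum ring at 25 °C, in triplicate. The instrument was calibrated against pure H2O before each set. CMC was taken from the breakpoint of the surface tension versus log bulk concentration curve.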

[2] = Biosurfactant activity assessed as Critical micelle concentration of compound; format: physicochemical
Amphibalanus amphitrite = assay: Antifouling activity against Amphibalanus amphitrite at 0.88 ug/ml; format: functional, organism-based
[3] = Biosurfactant activity assessed as diameter of clear zone at 10 mg/ml by oil displacement assay; format: functional
How it was run: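 Oil displacement assay as an indirect measure of surface activity: sample tested at 10 mg/mL and the clear-zone diameter measured. SDS and pluronic F-68 were run at the same concentration for reference.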

| SMILES | IC50 (MCF7) [µg/mL] | Activity [1] | CMC [2] [mM] | Activity [3] [mm] | also measured |
| --- | --- | --- | --- | --- | --- |
| COC[C@@H](COC(C)=O)N(C)C(=O)CC/C=C/CCCCC(Cl)CCCCCCCC(Cl)Cl (stereo not given in full) | > 10 | – | – | – | – |
| COC[C@@H](CO)N(C)C(=O)CC/C=C/CCCC[C@H](Cl)CCCCCCCCCl | – | Active | 0.34 | – | – |
| CCCCCCCCCCCCCCC/C=C(\C)C(=O)N[C@@H](CO)COC | – | Active | 0.78 | – | Activity (Amphibalanus amphitrite): Active |
| CCCCCCCCCCCCOS(=O)(=O)[O-].[Na+] | – | – | – | 84 | – |
| COC[C@@H](COC(C)=O)N(C)C(=O)CC/C=C/CCCC[C@H](Cl)CCCCCCCCCl | > 10 | – | – | 90 | – |
| CCCCCCCCC(Cl)CCCC/C=C/CCC(=O)N(C)[C@H](CO)COC (stereo not given in full) | > 10 | – | – | – | – |

— ChEMBL document CHEMBL4619761, “Biosurfactants from Marine Cyanobacteria Collected in Sabah, Malaysia” (J Nat Prod, 2020)
